Measurements collected from several papers.
Lines come from different studies, so protocols differ.
Target: MAP kinase-interacting serine/threonine-protein kinase 2 (MKNK2, Homo sapiens, UniProt Q9HBH9)

SMILES	read-out	mode	technique	concentration	endpoint	result
CC(C)(C)c1cc(C=C(C#N)C#N)cc(Br)c1O	enzyme activity	inhibitor		0.5 µM	remaining activity	100%
COc1ncccc1-c1cnn2ccc(N3CCN(C(=O)OC(C)C)CC3)nc12	binding		competition with immobilised ligand	1 µM	remaining binding	100%
O=c1[nH]c2ccccc2n1C1CCN(Cc2ccc(-c3[nH]c4cc5ncnc5cc4nc3-c3ccccc3)cc2)CC1	cell-free assay			0.5 µM	remaining signal	98.7%
Nc1ncc(-c2nc(N3CCOCC3)nc(N3CCOCC3)n2)c(C(F)F)n1	binding		competition with immobilised ligand	10 µM	remaining binding	56%
C#Cc1n[nH]c2c(-c3cn([C@@H](C)c4ccccc4)c(=O)[nH]c3=O)cc(F)cc12	enzyme activity	inhibitor		0.1 µM	inhibition	-7.9%
Cc1nn(C)cc1-c1nc2c(N3CCN(Cc4ccc(Cl)cc4)CC3)c(Cl)cnc2[nH]1	binding		competition with immobilised ligand	1 µM	remaining binding	46%
N#CC1(c2ccccn2)CCN(Cc2cc(C(=O)O)c(=O)n3ccccc23)CC1	cell-free assay		competition with immobilised ligand	1 µM	remaining binding	85%
C#Cc1n[nH]c2c(-c3cn(C(C)c4ccccn4)c(=O)[nH]c3=O)cc(F)cc12 (stereo not shown)	enzyme activity	inhibitor		1 µM	inhibition	9.9%
Cn1cncc1[C@](O)(COc1ccc(C#N)cc1-c1ccc(OC(F)(F)F)cc1)c1ccc(C#N)cc1	cell-free assay		competition with immobilised ligand	1 µM	remaining binding	85%
COc1cc(Nc2ncc(F)c(Nc3ccc4c(n3)NC(=O)C(C)(C)O4)n2)cc(OC)c1OC	binding		competition with immobilised ligand	10 µM	inhibition	100%
